Data on seven compounds can be found in ChEMBL document CHEMBL1833859, “Discovery of novel imidazo[1,2-a]pyrazin-8-amines as Brk/PTK6 inhibitors” (Bioorg Med Chem Lett, 2011).

The target in series [1] is T1, Protein-tyrosine kinase 6 (Homo sapiens, UniProt Q13882). Kind of series: Inhibition of BRK pretreated for 30 mins by microplate reader.
The target in series [2] is T1, Protein-tyrosine kinase 6. In words: Inhibition of phosphorylation of SAM68 in 293 WT-PTK6 cells after 3 hrs. The format is functional, cell-based.
Another series addresses Aurora kinase B (Homo sapiens, UniProt Q96GD4). Kind of series: Inhibition of AurB.
Series [3] concerns the target Tyrosine-protein kinase Lck (Homo sapiens, UniProt P06239). Kind of series: Inhibition of LCK.
A short description of series [4]: AUC in rat at 10 mg/kg, po. Further details: dose 10 mg/kg, route oral. The format is ADME, organism-based. The settings on record: plasma.
Series [5] in a line: Drug level in rat at 10 mg/kg, po at 6 hrs. The format is ADME, organism-based. Also on record: dose 10 mg/kg, route oral. Conditions: in vivo, read-out: Drug uptake.
Series [6] is described as follows: Cmax in mouse at 30 mg/kg, po. The format is ADME, organism-based. Also on record: dose 30 mg/kg, route oral. Conditions: in vivo. In outline: (§1)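 Mouse pharmacokinetics, 15 animals per dose group, dosed intraperitoneally at 30 mg/kg or orally at 10, 30 or 100 mg/kg. Plasma levels were followed from 0 to 6 h.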
The nature of series [7]: Cmax in mouse at 100 mg/kg, po. Further details: dose 100 mg/kg, route oral. Conditions: in vivo. The format is ADME, organism-based. In outline:
as §1

Series [8] in a line: Tmax in mouse at 30 mg/kg, ip. The format is ADME, organism-based. Also on record: dose 30 mg/kg, route intraperitoneal. The settings on record: in vivo. Put shortly: as §1
Series [9] in a line: Tmax in mouse at 10 mg/kg, po. The format is ADME, organism-based. Further details: dose 10 mg/kg, route oral. The settings on record: in vivo. Put shortly: as §1
Series [10] can be described thus: Tmax in mouse at 30 mg/kg, po. Conditions: in vivo. The format is ADME, organism-based. Also on record: dose 30 mg/kg, route oral. Put shortly:
as §1

The nature of series [11]: Tmax in mouse at 100 mg/kg, po. Also on record: dose 100 mg/kg, route oral. Conditions: in vivo. The format is ADME, organism-based. Put shortly:
as §1

The nature of series [12]: Inhibition of CYP. The format is ADME.
Series [13] in a line: Intrinsic clearance in human Hepatocytes assessed as per million cells. The format is ADME, cell-based, Liver, Hepatocyte.
Series [14] is described as follows: Intrinsic clearance in rat Hepatocytes assessed as per million cells. The format is ADME, cell-based, Liver, Hepatocyte.
The nature of series [15]: AUC (0 to 6 hrs) in mouse at 30 mg/kg, ip. The format is ADME, organism-based. Also on record: time < 6 hr, dose 30 mg/kg, route intraperitoneal. Conditions: plasma. Put shortly: as §1
Series [16] in a line: AUC (0 to 6 hrs) in mouse at 10 mg/kg, po. The format is ADME, organism-based. Also on record: time < 6 hr, dose 10 mg/kg, route oral. Conditions: plasma. Put shortly: as §1
Series [17] in a line: AUC (0 to 6 hrs) in mouse at 30 mg/kg, po. The format is ADME, organism-based. The settings on record: plasma. Also on record: time < 6 hr, dose 30 mg/kg, route oral. Put shortly: as §1
Series [18] can be described thus: AUC (0 to 6 hrs) in mouse at 100 mg/kg, po. The format is ADME, organism-based. Further details: time < 6 hr, dose 100 mg/kg, route oral. Conditions: plasma. In outline:
as §1

The nature of series [19]: Cmax in mouse at 30 mg/kg, ip. The format is ADME, organism-based. Also on record: dose 30 mg/kg, route intraperitoneal. Conditions: in vivo. In outline:
as §1

A short description of series [20]: Cmax in mouse at 10 mg/kg, po. The format is ADME, organism-based. The settings on record: in vivo. Also on record: dose 10 mg/kg, route oral. In outline: as §1
A short description of series [21]: Permeability across human Caco2 cells. The format is ADME, cell-based. The settings on record: Caco-2, read-out: permeability.

T1 sequence (Q13882 whole entry): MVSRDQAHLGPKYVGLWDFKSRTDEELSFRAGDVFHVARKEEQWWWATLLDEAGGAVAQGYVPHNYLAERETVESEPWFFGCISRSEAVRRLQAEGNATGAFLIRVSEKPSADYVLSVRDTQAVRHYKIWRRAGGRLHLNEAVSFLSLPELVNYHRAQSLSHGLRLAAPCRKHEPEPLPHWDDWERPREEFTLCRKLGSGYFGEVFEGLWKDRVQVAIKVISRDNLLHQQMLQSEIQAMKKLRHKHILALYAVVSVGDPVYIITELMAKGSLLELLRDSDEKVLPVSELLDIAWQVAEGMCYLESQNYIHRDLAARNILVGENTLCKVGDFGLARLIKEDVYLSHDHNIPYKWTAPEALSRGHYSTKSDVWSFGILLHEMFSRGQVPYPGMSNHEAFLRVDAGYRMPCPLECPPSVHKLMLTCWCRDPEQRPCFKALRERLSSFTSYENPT
Aurora kinase B, sequence (Q96GD4 whole entry): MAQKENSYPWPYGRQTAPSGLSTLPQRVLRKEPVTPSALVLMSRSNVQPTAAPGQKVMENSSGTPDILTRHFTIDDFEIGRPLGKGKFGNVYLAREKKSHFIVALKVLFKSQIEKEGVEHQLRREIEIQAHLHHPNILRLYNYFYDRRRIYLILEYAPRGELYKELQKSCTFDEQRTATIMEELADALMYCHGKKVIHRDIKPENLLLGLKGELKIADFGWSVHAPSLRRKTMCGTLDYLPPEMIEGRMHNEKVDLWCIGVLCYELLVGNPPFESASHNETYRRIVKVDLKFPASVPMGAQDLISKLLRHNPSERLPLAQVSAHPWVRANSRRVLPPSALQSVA
Tyrosine-protein kinase Lck, sequence (P06239 whole entry): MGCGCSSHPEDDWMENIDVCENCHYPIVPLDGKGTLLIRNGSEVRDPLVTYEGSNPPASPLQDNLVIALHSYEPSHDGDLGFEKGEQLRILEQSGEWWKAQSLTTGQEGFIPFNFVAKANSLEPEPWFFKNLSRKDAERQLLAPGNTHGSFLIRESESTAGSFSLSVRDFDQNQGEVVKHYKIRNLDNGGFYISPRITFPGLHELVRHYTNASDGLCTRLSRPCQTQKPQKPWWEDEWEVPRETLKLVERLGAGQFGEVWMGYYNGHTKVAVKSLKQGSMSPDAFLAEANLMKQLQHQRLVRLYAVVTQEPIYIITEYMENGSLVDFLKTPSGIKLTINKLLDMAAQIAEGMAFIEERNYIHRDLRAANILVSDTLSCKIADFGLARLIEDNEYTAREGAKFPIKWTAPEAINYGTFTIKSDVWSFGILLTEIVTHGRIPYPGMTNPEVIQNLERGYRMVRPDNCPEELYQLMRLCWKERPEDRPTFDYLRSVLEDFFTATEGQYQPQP

For `Cc1cn2c(-c3cn[nH]c3)cnc2c(Nc2ccc(C(=O)N3CCNCC3)c(C3CC3)c2)n1`, the concentration for half-maximal inhibition (IC50) was 38 nM in series [1], 40 nM in series [2], 128 nM at Aurora kinase B and 169 nM in series [3].

Consider `Cc1cn2c(-c3cn[nH]c3)cnc2c(Nc2ccc(C(=O)N3CCOCC3)c(Cl)c2)n1`, for which the IC50 came to 8 nM in series [1], 254 nM in [2], 43 nM on Aurora kinase B and 2000 nM in series [3]. Moreover, the AUC in series [4] was 12.6 µM·h. The concentration at 6 h in [5] was 1000 nM.

Consider `Cc1cn2c(-c3cn[nH]c3)cnc2c(Nc2ccc(C(=O)N3CCNC(C)(C)C3)c(Cl)c2)n1`, for which the IC50 worked out at 18 nM in [1], 19 nM in series [2], 305 nM on Aurora kinase B and 3420 nM in series [3].

On to `Cc1cn2c(-c3cn[nH]c3)cnc2c(Nc2ccc(C(=O)N3CCNC4(CC4)C3)c(Cl)c2)n1`, for which the IC50 was 19 nM in series [1], 62 nM in [2], 11000 nM on Aurora kinase B and 539 nM in [3].

In the case of `O=C(c1ccc(Nc2nc(C3CC3)cn3c(-c4cn[nH]c4)cnc23)cc1Cl)N1CCOCC1`, the IC50 in [1] was 124 nM; in series [2], above 600 nM; against Aurora kinase B, 8480 nM; in [3], 10400 nM.

Turning to `Cc1cn2c(-c3cn[nH]c3)cnc2c(Nc2ccc(C(=O)N3CCNCC3)cc2F)n1`, the Cmax in [6] was found to be 420 nM; in series [7] it was 1600 nM; in series [19], 17900 nM; in [20] it was 40 nM. Besides, the Tmax in series [8] amounted to 0.5 h; in series [9], 6 h; in series [10], 2 h; in [11] it was 4 h. Also, the IC50 (in series [12]; against Aurora kinase B; in [3]) was above 20000 nM in each case. The hepatocyte CLint in series [13] came out at 2 µL/min/1e6 cells; in series [14], 5.3 µL/min/1e6 cells. Further, the AUC(0-t) at 6 h in series [15] is 17.1 µM·h; in [16], 0.1 µM·h; in series [17] it was 1.4 µM·h; in series [18] it was 8.1 µM·h.

As to `O=C(c1ccc(Nc2nc(C3CC3)cn3c(-c4cn[nH]c4)cnc23)c(F)c1)N1CCOCC1`, in series [21], the Papp is 31.4 ×10⁻⁶ cm/s. Also, the IC50 in series [1] was 30 nM; in [2] it was 52 nM; against Aurora kinase B it was above 20000 nM; in series [3] it was above 20000 nM. The compound further registered an AUC in series [4] of 31.1 µM·h. Besides, in series [5], the concentration at 6 h was determined as 3500 nM.
